An excerpt weighted towards active compounds, which were near 3.3% of everything screened.
ABHD4 inh – inhibitors of mouse ABHD4. Q8VD66. purified mABHD4, FP-Rh probe fluorescence polarization. inhibition, % at 8.92 µM. actives 0.54% (n = 370,000). AID 720543;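 active = inhibition exceeding the mean over every tested compound plus 3 SD, cut at about 30% in these data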;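 also: 0% = plate median of compound wells and 100% = S159A mutant with DMSO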
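Assay system: Wild-type mouse ABHD4 protein | Medium: HEPES pH 7.0 buffer, 150 mM NaCl, 0.01% Pluronic F-127 | Incubation: Enzyme–compound pre-incubation 45 min, then probe 60 min, both 25 °C | Technique: Fluorescence polarization with parallel and perpendicular emission, 525/598 nm | Evaluation: % inhibition of FP-Rh probe binding versus controls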
HTRA1 inhibitor – blocks human HTRA1 serine peptidase; Q92743; recombinant HTRA1, FP-rhodamine activity-based probe, fluorescence polarization; inhibition, % at 5.96 µM; actives 0.5% (n = 340,000); in the data active = inhibition above about 36%;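 also: 0% = enzyme with DMSO and 100% = wells lacking enzyme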
PRMT1 FP inh – PRMT1 (human) inhibition, primary screen; recombinant PRMT1, activity-based probe fluorescence polarization; Q99873; inhibition, % at 2.79 µM; actives 1.3% (n = 370,000); AID 652257;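 active = inhibition above about 21% made by adding two undisclosed values, limit read from the data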
SIAE primary – blocks human sialic acid acetylesterase; Q9HAT2; SIAE FP-Rh probe binding, fluorescence polarization; inhibition, % at 9.66 µM; actives 0.69% (n = 370,000); AID 1053197;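 active = inhibition above a cutoff: mean of compounds within the control limits plus 3 SD of those, cut at about 17% in these data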;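 also: 0% = plate median of compound wells and 100% = probe without SIAE protein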
Target sequence (Q9HAT2 whole entry, looked up): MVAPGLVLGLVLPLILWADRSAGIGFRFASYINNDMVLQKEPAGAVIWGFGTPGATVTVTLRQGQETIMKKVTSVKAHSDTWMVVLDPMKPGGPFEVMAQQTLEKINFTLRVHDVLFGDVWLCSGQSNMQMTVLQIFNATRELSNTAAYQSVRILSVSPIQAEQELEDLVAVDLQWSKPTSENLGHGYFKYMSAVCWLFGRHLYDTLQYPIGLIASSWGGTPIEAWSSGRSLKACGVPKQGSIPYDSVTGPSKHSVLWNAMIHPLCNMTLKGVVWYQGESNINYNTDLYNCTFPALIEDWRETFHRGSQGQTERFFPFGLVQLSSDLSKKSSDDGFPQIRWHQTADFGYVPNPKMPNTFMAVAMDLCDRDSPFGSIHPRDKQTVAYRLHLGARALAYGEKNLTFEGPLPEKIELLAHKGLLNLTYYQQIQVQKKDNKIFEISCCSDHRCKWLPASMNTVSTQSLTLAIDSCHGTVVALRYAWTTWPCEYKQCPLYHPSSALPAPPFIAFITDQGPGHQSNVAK
rCAG RNA binder – molecules binding r(CAG) RNA repeats. AID 651821. r(CAG) RNA repeat, TO-PRO-1 dye displacement fluorescence. actives 1.3% (n = 370,000). inhibition, % at 3 µM;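 active = inhibition above the plate cutoff, the mean of all test compounds on that plate plus 3 SD, cut at about 35% in these data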;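 also: 0% = DMSO alone and 100% = 100 µM mitoxantrone as full dye displacement; higher means more dye released from RNA so lower well fluorescence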
rCAG bind conf – r(CAG) RNA repeat binding, confirmation; shares compounds with rCAG RNA binder; TO-PRO-1 dye displacement fluorescence; inhibition, % at 3 µM; actives 70% (n = 4,300); AID 652065;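 active = inhibition above a per-plate cutoff, the mean inhibition of sample wells plus 3 SD, cut at about 35% in these data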;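 also: loss of TO-PRO-1 fluorescence as compound displaces dye from 1x1 AA loop RNA; 0% = DMSO only wells and 100% = 100 µM mitoxantrone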
dCAG dye counter – disrupts DNA CAG TO-PRO-1 complex, flagging rCAG hits | AID 652068 | shares compounds with rCAG RNA binder | d(CAG) DNA oligo TO-PRO-1 dye displacement, fluorescence | actives 94% (n = 4,300) | inhibition, % at 3 µM;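 active = inhibition above its plate's cutoff, the mean test-well inhibition plus 3 SD, cut at about 4.8% in these data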;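 also: 0% = DNA dye mix with DMSO and 100% = 100 µM mitoxantrone; hits displace the dye from DNA and so lower well fluorescence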
PRMT1 confirm – PRMT1 (human) inhibition, FP confirmation | shares compounds with PRMT1 FP inh | recombinant His-PRMT1, activity-based probe fluorescence polarization | inhibition, % at 2.79 µM | actives 42% (n = 3,300) | AID 687036;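 active = mean inhibition across replicates above the hit cutoff derived for the earlier primary screen, cut at about 22% in these data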
ABHD4 confirm – ABHD4 (mouse) inhibition, FP confirmation | shares compounds with ABHD4 inh | purified mABHD4, FP-Rh probe fluorescence polarization | inhibition, % at 8.92 µM | actives 55% (n = 1,800);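 active = mean inhibition across replicates above the hit cutoff set in the primary screen, cut at about 30% in these data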;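 also: 0% = wild-type ABHD4 with DMSO and 100% = catalytically dead S159A mutant with DMSO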
SIAE confirm – confirmation of human SIAE inhibitors. inhibition, % at 9.66 µM. actives 13% (n = 2,300). SIAE FP-Rh activity-based probe, fluorescence polarization. shares compounds with SIAE primary. AID 1117263;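 active = mean inhibition of the replicates above the hit cutoff set in the primary screen, cut at about 17% in these data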;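 also: 0% = SIAE with DMSO and probe and 100% = probe without SIAE; inhibitors lower polarization as more probe stays unbound to SIAE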
* marks the source's active call; other numbers are inactive results; . = no result shown.

SMILES	ABHD4 inh	HTRA1 inhibitor	PRMT1 FP inh	SIAE primary	rCAG RNA binder	rCAG bind conf	dCAG dye counter	PRMT1 confirm	SIAE confirm	others
COc1cc2[nH]cc(C(=O)NCCc3ccccc3)c(=O)c2cc1OC	-6.9	-4.5	4.6	-3.4	-2.0	.	.	.	.
CC(C)C1Nc2c(O)cc(Cl)c([N+](=O)[O-])c2C2C=CCC21 (stereo not drawn)	58.1*	32.5	30.1*	22.3*	37.0*	17.1	4.3	19.9	3.6	ABHD4 confirm=35.5*
O=C(Nn1c(O)c(C=C2N=c3ccccc3=N2)sc1=S)c1cccc(Cl)c1	-1.9	-12.3	38.7*	3.5	72.8*	43.1*	14.8*	8.7	.
COC(=O)c1cc2c(c3c4cc(OC)ccc4n(S(=O)(=O)c4ccccc4)c13)C(=O)N(Cc1ccc(C(F)(F)F)cc1)C2	-4.5	.	0.9	-8.0	9.1	.	.	.	.
Cc1c(N/N=C(\C#N)C(=O)c2ccc(Cl)cc2)c(=O)n(-c2ccccc2)n1C	8.2	1.0	-3.5	18.2*	37.0*	32.2	10.1*	.	4.1
COc1ccc(C(C#N)N2CCC(c3ccccc3)=N2)cc1 (stereo not drawn)	-9.9	1.7	-3.2	5.2	-2.3	.	.	.	.
Nc1c(C(=O)Nc2ccc(Br)cc2)sc2nc(-c3ccco3)ccc12	5.7	10.9	45.5*	15.5	51.5*	36.9*	20.3*	20.8	.
Cc1ccc(/C=c2\s/c(=C(/C#N)C(=O)N3CCCC3)n(Cc3ccco3)c2=O)s1	1.6	1.1	26.0*	4.9	34.6*	12.4	10.2*	-0.5	.
CCOC(=O)CC(=O)CSc1nc2c(sc(=S)n2-c2ccc(OCC)cc2)c(=O)[nH]1	-0.4	-9.8	2.6	20.3*	61.2*	53.3*	18.8*	.	-1.6
O=C1/C(=C/c2ccc(O)c([N+](=O)[O-])c2)SC(=S)N1Cc1ccccc1	5.4	3.0	-2.8	2.7	7.1	.	.	.	.
C=CCOc1c(Cl)cc(CNCCC)cc1Cl	5.6	-2.9	1.2	1.2	-1.4	.	.	.	.
CC(C)NC(=O)c1onc(CSc2ccccc2)c1C(=O)O	7.6	-0.4	1.7	-2.5	1.4	.	.	.	.
C/C(=N\NC(=O)c1cc2ccccc2cc1O)c1cccs1	13.7	26.6	-3.8	28.2*	49.6*	8.6	3.5	.	0.8
C/C=C/C=C/C(=O)c1cc(C)c(OC(=O)CNC(=O)OC(C)(C)C)c(C)c1O	1.4	.	8.2	-5.5	10.0	.	.	.	.
O=C(CSCc1ccc(Cl)cc1)Nc1cccc(C(=O)Nc2ccccc2C(=O)O)c1	-46.8	-67.6	1.5	-29.8	75.6*	82.6*	43.3*	.	.
O=C(N/N=C/c1cn(Cc2cccc(F)c2)c2ccccc12)c1cc(O)cc(O)c1	25.8	3.9	11.0	36.6*	50.0*	52.2*	28.6*	.	1.0
O=C(CN1C(=O)/C(=C2/SC(=S)N(CCS(=O)(=O)O)C2=O)c2ccccc21)Nc1cccc(C(F)(F)F)c1	84.7*	-3.6	8.4	21.7*	91.5*	93.8*	77.6*	.	22.1*	ABHD4 confirm=92.5*
CC(C)c1nnc(NC(=O)CCC(=O)NCc2ccco2)s1	4.4	3.8	-1.9	10.9	-3.1	.	.	.	.
CC(C)CC(CCOCCO)NC(=O)OCc1ccccc1[N+](=O)[O-] (stereo not drawn)	2.4	.	4.6	2.9	.	.	.	.	.
CS(=O)(=O)c1ccc(C(=O)Nc2nc(-c3ccco3)c(-c3ccco3)s2)cc1	39.7*	5.1	35.3*	46.7*	88.4*	34.0	16.4*	28.4*	2.7	ABHD4 confirm=-16.1
Cc1ccc2cc(CN(Cc3ccco3)C(=O)c3cccs3)c(=O)[nH]c2c1	-2.3	-12.1	29.6*	-5.0	10.4	.	.	2.1	.
O=C(/C=C/c1ccco1)Nc1cccc(C(=O)Nc2ccccc2C(=O)O)c1	-61.5	-77.2	25.9*	-64.1	67.3*	81.7*	49.1*	46.0*	.
CCC(NC(=O)c1ccccc1Br)c1ccccc1 (stereo not drawn)	0.9	-17.7	3.7	-2.6	-1.2	.	.	.	.
c1cc(-c2ccsc2)n2ccnc2c1	4.5	.	2.3	1.3	2.3	.	.	.	.
COC(=O)c1sc(NC(=O)c2ccc(Cn3cc(Cl)cn3)o2)c(C#N)c1C	12.6	-3.5	1.2	2.1	48.3*	41.9*	12.7*	.	.
SMILES	ABHD4 inh	HTRA1 inhibitor	PRMT1 FP inh	SIAE primary	rCAG RNA binder	rCAG bind conf	dCAG dye counter	PRMT1 confirm	SIAE confirm	others
C=CCn1c(SCC(=O)Nc2cc(C)on2)nnc1-c1ccccc1OC	1.0	3.3	0.9	4.9	0.1	.	.	.	.
CCN(CC(=O)NCc1cccs1)C(=O)c1ccc(-c2cccc(C(F)(F)F)c2)o1	-8.0	-16.8	-2.2	0.9	-4.7	.	.	.	.
C/C(=N/NC(=O)c1cc2ccccc2cc1O)c1ccco1	24.7	19.0	1.4	23.3*	50.9*	10.6	9.0*	.	-0.4
Nc1nonc1N/N=C/c1c(O)ccc2ccccc12	21.7	16.8	1.0	17.5*	40.4*	20.4	15.0*	.	-21.8
CC(=O)Oc1cc(C)c(Cl)c2c(OC(C)=O)cc(C(C)=O)c(O)c12	68.2*	.	24.1*	36.4*	40.2*	20.9	6.8*	.	18.3*	ABHD4 confirm=39.4*
CC(C)Oc1ccc(Oc2ccc(C#C[C@H](C)N3C(=O)c4ccccc4C3=O)cc2)cn1	-5.0	.	-1.1	0.2	.	.	.	.	.
CC(=O)c1c(C)[nH]c(C(=O)NCCc2ccc(Cl)cc2)c1C	-0.5	3.6	4.2	1.9	-4.2	.	.	.	.
C/C(=N\NC(=O)c1c[nH]c2ccccc12)c1ccc(C)o1	-15.7	-0.7	4.6	-0.5	9.1	.	.	.	.
O=C(Nc1ccc(Br)c2ccccc12)c1ccc2ccccc2c1O	17.7	19.4	10.9	25.7*	77.3*	78.2*	40.0*	.	-4.9
O=C(N/N=C/C=C/c1ccco1)/C(=C/c1ccccc1)NC(=O)c1ccccc1	2.6	14.2	29.6*	8.4	37.5*	21.0	13.1*	16.5	.
COc1ccc(-c2nnn3c2C2c4cc(-c5cccc(F)c5)ccc4CCN2C(=O)C3)cc1 (stereo not drawn)	-4.2	.	1.1	-7.2	5.7	.	.	.	.
O=C(NCc1cccc(C(F)(F)F)c1)C1CC(c2ccccc2C(F)(F)F)=NO1 (stereo not drawn)	-5.7	-10.4	1.3	-2.4	-5.9	.	.	.	.
CCOC(=O)c1c(-c2ccc(C)o2)csc1NC(=O)CN1CCC(C(N)=O)CC1	2.6	-6.9	14.4	-3.4	-1.3	.	.	.	.
O=C(CN1C(=O)/C(=C/c2ccco2)SC1=S)NC1CCS(=O)(=O)C1 (stereo not drawn)	26.0	10.6	44.3*	5.8	48.4*	19.0	9.4*	24.1*	.
CN(CCC#N)C(=O)COC(=O)c1c2c(nc3ccccc13)/C(=C/c1ccco1)CC2	41.6*	19.1	40.7*	20.1*	68.9*	51.8*	28.5*	29.1*	.
COC(C(=O)N1CCC(n2nccc2NC(=O)C2CC2)CC1)c1ccccc1 (stereo not drawn)	-3.5	-2.9	-3.5	10.4	1.7	.	.	.	.

Assay outcomes as filed in PubChem BioAssay.
